Reference: ChEMBL document CHEMBL3580567 (J Med Chem, 2015)
The source made the active and inactive calls. The calls are words filed in the database; no cut-off is given here.

Key:
[1] = Induction of primary neuronal stem cell differentiation derived from subgranular zone of dentate gyrus of Wistar rat hippocampus assessed as upregulation of TuJ1 expression incubated for 7 days followed by 48 hrs incubation in presence of serum and absence of EGF by DAPI staining-based fluorescence microscopic analysis; type: functional, tissue-based; conditions: Primary neuron
How it was run: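 Neurospheres came from the SGZ of the dentate gyrus of adult male Wistar rats (8-12 weeks). They were grown in DMEM/F12 with 10 ng/mL EGF, 10 ng/mL FGF and B27. After 3 days, cultures were treated with compounds for 7 days. They were then plated on poly-L-lysine coverslips for 48 h with serum and without growth factors. Cells were immunostained for TuJ1 and MAP-2 with DAPI nuclei. Positive cells were counted by fluorescence microscopy in five NS per condition over three independent experiments. Untreated cultures gave basal values.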

[2] = biological target: 5-hydroxytryptamine receptor 2B (Homo sapiens) (UniProt P41595); experiment: Binding affinity to 5HT-2B receptor (unknown origin) at 10 uM
[3] = biological target: T1, Melatonin receptor type 1B (Homo sapiens, UniProt P49286); experiment: Displacement of 2-[125I]-iodomelatonin from human melatonin receptor-2 transfected in CHO cell membranes after 120 mins
T1 sequence (P49286 whole entry): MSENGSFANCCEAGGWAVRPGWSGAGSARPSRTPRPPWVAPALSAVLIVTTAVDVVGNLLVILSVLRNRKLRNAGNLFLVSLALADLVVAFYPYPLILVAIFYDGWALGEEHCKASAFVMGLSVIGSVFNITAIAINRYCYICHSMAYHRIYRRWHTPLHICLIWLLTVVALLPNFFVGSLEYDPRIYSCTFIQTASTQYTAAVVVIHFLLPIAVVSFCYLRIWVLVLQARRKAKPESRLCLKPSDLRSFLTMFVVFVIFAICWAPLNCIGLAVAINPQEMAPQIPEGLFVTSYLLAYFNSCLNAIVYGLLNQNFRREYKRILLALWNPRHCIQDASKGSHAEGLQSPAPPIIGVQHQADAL

[4] = biological target: T2, Melatonin receptor type 1A (Homo sapiens, UniProt P48039); experiment: Agonist activity at human melatonin receptor-1 transfected in CHO cell membranes after 1 hr by GTPgammaS binding assay; type: functional
[5] = biological target: T2, Melatonin receptor type 1A; experiment: Agonist activity at human melatonin receptor-1 transfected in CHO cell membranes after 1 hr by GTPgammaS binding assay relative to melatonin; type: functional
How it was run: (§1)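 CHO membranes (20 µg/mL) stably expressing human MT1 or MT2 in 20 mM HEPES pH 7.4, 100 mM NaCl, 3 µM GDP, 3 mM MgCl2, 20 µg/mL saponin. Incubated with 0.2 nM [35S]GTPγS for 1 h at rt, then filtered. Non-specific binding defined with 10 µM GTPγS. Seven concentrations in duplicate; EC50 and Emax fitted.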

[6] = biological target: T1, Melatonin receptor type 1B; experiment: Agonist activity at human recombinant melatonin receptor-2 expressed in CHO cells assessed as decrease of cAMP level after 10 mins by HTRF assay; type: functional, cell-based
How it was run: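 Functional agonist profiling was done by CEREP on cells expressing human recombinant MT receptors. MT1 was read by cellular dielectric spectroscopy and MT2 by homogeneous time-resolved fluorescence. The protocols are those on the company website.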

[7] = biological target: Sodium-dependent serotonin transporter (Homo sapiens) (UniProt P31645); experiment: Binding affinity to SERT (unknown origin) at 10 uM
[8] = biological target: T1, Melatonin receptor type 1B; experiment: Agonist activity at human melatonin receptor-2 transfected in CHO cell membranes after 1 hr by GTPgammaS binding assay; type: functional
[9] = biological target: T3, Melatonin receptor type 1B (Homo sapiens) (UniProt P49286); experiment: Agonist activity at human melatonin receptor-2 transfected in CHO cell membranes after 1 hr by GTPgammaS binding assay relative to melatonin; type: functional; how it was run: as §1
T3 sequence (whole entry): T1 sequence (P49286 whole entry)

[10] = biological target: 5-hydroxytryptamine receptor 2A (Homo sapiens) (UniProt P28223); experiment: Binding affinity to 5HT-2A receptor (unknown origin) at 10 uM
[11] = biological target: T4, Retinoic acid receptor alpha (Homo sapiens) (UniProt P10276); experiment: Binding affinity to RARalpha (unknown origin) at 10 uM
T4 sequence (whole entry): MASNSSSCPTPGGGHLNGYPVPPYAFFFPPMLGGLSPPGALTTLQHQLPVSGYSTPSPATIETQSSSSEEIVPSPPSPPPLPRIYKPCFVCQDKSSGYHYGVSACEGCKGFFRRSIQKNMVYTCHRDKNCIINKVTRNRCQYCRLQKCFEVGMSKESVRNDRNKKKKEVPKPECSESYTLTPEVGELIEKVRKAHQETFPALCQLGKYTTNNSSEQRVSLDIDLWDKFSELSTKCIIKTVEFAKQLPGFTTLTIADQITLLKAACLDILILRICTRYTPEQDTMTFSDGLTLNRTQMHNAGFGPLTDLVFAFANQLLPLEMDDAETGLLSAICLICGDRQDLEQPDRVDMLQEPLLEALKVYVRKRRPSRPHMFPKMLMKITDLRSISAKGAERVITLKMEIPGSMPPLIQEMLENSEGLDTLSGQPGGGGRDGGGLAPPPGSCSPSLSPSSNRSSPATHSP

T2 sequence (P48039 whole entry): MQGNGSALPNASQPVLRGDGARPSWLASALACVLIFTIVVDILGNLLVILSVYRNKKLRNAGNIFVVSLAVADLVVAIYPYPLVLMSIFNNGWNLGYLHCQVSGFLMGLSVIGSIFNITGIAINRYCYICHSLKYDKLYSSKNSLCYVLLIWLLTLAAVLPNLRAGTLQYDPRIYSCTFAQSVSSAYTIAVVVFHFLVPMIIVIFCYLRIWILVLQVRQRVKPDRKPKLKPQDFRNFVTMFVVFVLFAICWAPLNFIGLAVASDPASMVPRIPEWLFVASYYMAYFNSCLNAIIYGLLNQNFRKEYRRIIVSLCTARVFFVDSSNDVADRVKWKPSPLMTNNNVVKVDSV
Sequence of Sodium-dependent serotonin transporter (Homo sapiens) (P31645 whole entry, looked up): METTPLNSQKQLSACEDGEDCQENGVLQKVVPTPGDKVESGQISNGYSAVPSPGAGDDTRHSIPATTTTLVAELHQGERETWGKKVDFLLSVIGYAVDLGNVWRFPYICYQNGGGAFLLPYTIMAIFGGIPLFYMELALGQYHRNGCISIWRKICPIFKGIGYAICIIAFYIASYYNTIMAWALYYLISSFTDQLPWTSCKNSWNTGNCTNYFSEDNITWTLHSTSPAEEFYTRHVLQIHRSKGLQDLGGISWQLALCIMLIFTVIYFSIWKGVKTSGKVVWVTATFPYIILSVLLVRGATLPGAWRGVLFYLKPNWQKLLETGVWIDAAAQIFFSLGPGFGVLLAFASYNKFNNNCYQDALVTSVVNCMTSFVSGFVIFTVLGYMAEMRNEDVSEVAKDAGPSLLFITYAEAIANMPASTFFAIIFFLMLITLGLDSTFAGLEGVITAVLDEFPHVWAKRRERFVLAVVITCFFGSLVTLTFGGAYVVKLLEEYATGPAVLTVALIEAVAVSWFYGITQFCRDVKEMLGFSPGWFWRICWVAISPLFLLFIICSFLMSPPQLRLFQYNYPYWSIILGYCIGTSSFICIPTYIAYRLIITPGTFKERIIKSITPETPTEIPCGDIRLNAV
Sequence of 5-hydroxytryptamine receptor 2B (Homo sapiens) (P41595 whole entry): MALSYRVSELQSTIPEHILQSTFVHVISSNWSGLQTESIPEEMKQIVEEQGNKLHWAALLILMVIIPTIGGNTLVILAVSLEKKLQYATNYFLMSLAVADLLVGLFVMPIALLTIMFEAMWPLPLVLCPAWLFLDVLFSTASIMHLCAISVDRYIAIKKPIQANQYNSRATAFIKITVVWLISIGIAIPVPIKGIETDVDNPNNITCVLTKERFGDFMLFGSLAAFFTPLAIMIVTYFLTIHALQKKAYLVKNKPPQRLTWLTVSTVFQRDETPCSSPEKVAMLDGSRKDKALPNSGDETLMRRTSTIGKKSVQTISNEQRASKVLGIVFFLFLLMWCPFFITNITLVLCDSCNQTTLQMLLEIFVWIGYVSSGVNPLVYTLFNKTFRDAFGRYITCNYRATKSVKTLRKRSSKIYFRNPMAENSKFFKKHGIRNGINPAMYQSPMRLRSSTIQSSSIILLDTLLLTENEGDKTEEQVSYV
Sequence of 5-hydroxytryptamine receptor 2A (Homo sapiens) (P28223 whole entry): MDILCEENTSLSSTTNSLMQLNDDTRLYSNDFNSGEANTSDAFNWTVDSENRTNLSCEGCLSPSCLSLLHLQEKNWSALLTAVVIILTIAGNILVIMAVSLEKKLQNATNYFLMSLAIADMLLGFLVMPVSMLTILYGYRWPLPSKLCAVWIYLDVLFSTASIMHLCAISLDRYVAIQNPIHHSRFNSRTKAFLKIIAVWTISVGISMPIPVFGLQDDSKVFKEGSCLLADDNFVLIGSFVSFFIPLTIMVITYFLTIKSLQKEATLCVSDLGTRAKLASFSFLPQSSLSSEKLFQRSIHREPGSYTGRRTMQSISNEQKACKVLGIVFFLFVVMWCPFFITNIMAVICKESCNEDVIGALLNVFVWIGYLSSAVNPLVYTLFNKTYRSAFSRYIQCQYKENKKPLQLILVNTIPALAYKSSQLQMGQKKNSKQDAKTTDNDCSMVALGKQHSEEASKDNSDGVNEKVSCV

With `COc1ccc2[nH]cc(CCc3nnc(C)o3)c2c1` the Activity [1] was “Dose-dependent effect”, the Activity [2] was “inactive” and the Ki [3] was 190 nM. It also gave an EC50 [4] of 961 nM, an Emax [5] of 19% and an EC50 [6] of 1600 nM. The Activity [7] was “inactive”, the EC50 [8] was 881 nM and the Emax [9] was 32%. The Activity [10] was “inactive” and the Activity [11] was “inactive”.
